Assay results gathered from unrelated publications.
Compare with care: the assays were run in different laboratories.
Target: Dual specificity tyrosine-phosphorylation-regulated kinase 1A (DYRK1A, Homo sapiens, UniProt Q13627)

CCCCC(=O)Nc1ccc(-c2ccc3ncn(CCC)c(=O)c3c2)cn1  remaining binding (binding, competition with immobilised ligand; 0.5 µM): 81%
C1=C/COCc2cc(ccc2OCCN2CCCC2)Nc2nccc(n2)-c2cccc(c2)COC/1  remaining binding (binding; 0.1 µM): 52%
c1cnc(-c2nnc3sc(C45CC6CC(CC(C6)C4)C5)nn23)cn1  inhibition (enzyme activity, inhibitor, ADP detection; 10 µM): 8.44%
C=CC(=O)N1CCC([C@@H]2CCNc3c(C(N)=O)c(-c4ccc(Oc5ccccc5)cc4)nn32)CC1  inhibition (cell-free assay; 1 µM): 3%
CN1CCN(C(=O)c2ccc(NC(=O)Nc3ccc(N(C)c4ccnc(Nc5ccc(CS(C)(=O)=O)cc5)n4)cc3)cc2)CC1  remaining binding (binding; 1 µM): 62%
C=C(C)C1CCC(C)=C1COC(=O)c1cc([N+](=O)[O-])cc([N+](=O)[O-])c1 (stereo not shown)  inhibition (enzyme activity, inhibitor, ADP detection; 10 µM): 10.3%
CC(C)S(=O)(=O)c1ccc2nccc(Nc3ccc4sc(C5CCCC5)nc4c3)c2c1  activity vs control (enzyme activity, inhibitor; 1 µM): 103%
CCOC(=O)c1c(NC(=O)CCC(=O)OC)sc2c1CCCC2  inhibition (enzyme activity, inhibitor, ADP detection; 10 µM): 18.3%
CC#CC(=O)N1CCC[C@H]1c1nc(-c2ccc(C(=O)Nc3ccccn3)cc2)c2c(N)nccn12  inhibition (enzyme activity, inhibitor; 1 µM): 3%
C[C@H]1CC[C@H](n2c3cnccc3c3cnc(Nc4ccc5c(n4)CCN(C(=O)CO)C5)nc32)CC1  remaining signal (cell-free assay; 1 µM): 0%
O=[N+]1C=CC(=C2C=CN([O-])C=C2)C=C1  inhibition (enzyme activity, inhibitor, ADP detection; 10 µM): 52.8%
COc1ccc2oc(-c3ccc4nc(N)oc4c3)c/c(=N\c3ccccc3NC(=O)CCN)c2c1  remaining binding (binding, competition with immobilised ligand; 1 µM): 111%
CC(=O)ON=C1C=CC(=C(C#N)c2ccccc2)C=C1  activity vs control (enzyme activity, inhibitor, ADP detection; 2 µM): 99%
